Results collected from several papers.
Compare with care: the assays were run in different laboratories.
Target: Rhodopsin kinase GRK1 (GRK1, Homo sapiens, UniProt Q15835)
One construct used (Q15835 1-563): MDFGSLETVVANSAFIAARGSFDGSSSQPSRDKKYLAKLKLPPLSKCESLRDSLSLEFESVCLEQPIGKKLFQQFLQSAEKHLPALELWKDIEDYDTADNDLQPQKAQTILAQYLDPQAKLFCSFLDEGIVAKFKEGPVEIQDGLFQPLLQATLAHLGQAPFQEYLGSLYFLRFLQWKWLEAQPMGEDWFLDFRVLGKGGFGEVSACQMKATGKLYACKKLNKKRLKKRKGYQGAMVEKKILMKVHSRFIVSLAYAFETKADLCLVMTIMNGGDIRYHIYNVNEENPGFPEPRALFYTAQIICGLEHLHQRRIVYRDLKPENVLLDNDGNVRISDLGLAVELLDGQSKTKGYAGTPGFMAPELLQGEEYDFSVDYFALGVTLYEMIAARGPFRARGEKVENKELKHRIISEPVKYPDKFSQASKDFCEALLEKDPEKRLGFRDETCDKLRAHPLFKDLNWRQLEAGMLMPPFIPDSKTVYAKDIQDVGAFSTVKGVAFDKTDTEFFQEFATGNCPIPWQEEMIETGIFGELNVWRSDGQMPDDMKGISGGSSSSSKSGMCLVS

CNCc1ccccc1-c1csc([C@H](C)Nc2nc(C)nc3cc(OC)c(OC)cc23)c1 — remaining binding (cell-free assay, competition with immobilised ligand; 1 µM): 100%
Cn1c2c(c3ccc(Cl)c(Cl)c31)C(C#N)C1(CCCC1)NC2=O (stereo not drawn) — ΔTm (thermal stability, DSF; 10 µM): 0 °C
Cc1cc(NC(=O)c2cccc3cc(-c4cccc5[nH]nc(N)c45)ccc23)ccc1F — activity vs control (enzyme activity, inhibitor; 0.1 µM): 85%
Cc1ccc(NC(=O)c2ccc(C)c(C(F)(F)F)c2)cc1C#Cc1nn(C2CCC(O)CC2)c2ncnc(N)c12 (stereo not drawn) — remaining signal (cell-free assay; 10 µM): 94%
Cn1c2c(c3ccc(Cl)c(Cl)c31)C(C#N)C1(CCNCC1)NC2=O (racemic) — ΔTm (thermal stability, DSF; 10 µM): 2.4 °C
Cc1cnc(NC2CCOCC2)nc1-n1cnc(C(=O)NC(CN)c2cc(F)cc(Cl)c2)c1 (stereo not drawn) — remaining activity (enzyme activity, inhibitor, radiometric; 1 µM): 98%
O=C(NS(=O)(=O)c1ccc(NCC2CCOCC2)c([N+](=O)[O-])c1)c1ccc(N2CCN(Cc3ccc(C(F)(F)F)cc3-c3ccc(Cl)cc3)CC2)cc1Oc1cnc2[nH]ccc2c1 — remaining binding (cell-free assay, competition with immobilised ligand; 1 µM): 100%
CC(C)(O)[C@H]1CC[C@H](Nc2ccc3ncc(-c4cccc(C(F)(F)F)c4)n3n2)CC1 — remaining activity (enzyme activity, inhibitor; 1 µM): 89.2%
NS(=O)(=O)c1cc(NC(=O)Cc2ccccc2)ccc1Oc1cccc(Cl)c1 — remaining binding (cell-free assay, competition with immobilised ligand; 1 µM): 83%
Cn1c2c(Cl)c(Cl)ccc2c2cn[nH]c(=O)c21 — ΔTm (thermal stability, DSF; 10 µM): 1.3 °C
Cc1ccc(C(=O)NCc2ccsc2)cc1C#Cc1cn(C(C)C)c2ncnc(N)c12 — activity vs control (enzyme activity, inhibitor; 1 µM): 106%
COc1ccc2cc(OCC3(C(=O)O)CN(C(=O)c4ccc(F)cc4)C3)ccc2c1 — remaining binding (cell-free assay, competition with immobilised ligand; 1 µM): 100%
O=C(Nc1cnn(-c2csc(C(=O)NC3COC3)c2)c1)Nc1ccccc1Cl — remaining activity (enzyme activity, inhibitor; 5 µM): 91.9%
Cn1c2c(Cl)c(Cl)ccc2c2cc(N)[nH]c(=O)c21 — ΔTm (thermal stability, DSF; 10 µM): 0.5 °C
O=C(N1CCS(=O)(=O)CC1)N1C[C@H](c2ccc(OC(F)(F)F)cc2)C[C@H](c2nc(C3CC3)no2)C1 — remaining binding (cell-free assay, competition with immobilised ligand; 1 µM): 92%
